# Screening results from PubChem.
# V1R ag counter: V1a receptor agonism, counter-screen for OXTR agonists. 0.25% of 320,000 active. P37288. activation, % at 3 µM. CHO-V1R cells, Fluo-8 calcium fluorescence, agonist mode; 0% DMSO, 100% 3 nM vasopressin;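 active means activation above the mean activation of all tested compounds plus 3 SD, per screening run, cut at about 20% in these data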;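 further: signal is peak over basal fluorescence ratio across a 100 second FLIPR read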
# TRPML3 agonist: human mucolipin-3 channel agonism; activation, % at 3 µM; AID 1448; 0.29% of 220,000 active; HEK293 TRPML3-YFP, Fluo-8 calcium fluorescence; 100% = the carbachol control signal; Q8TDD5;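 active means activation above its plate's cutoff, the mean activation of the plate's test wells plus 3 SD, cut at about 12% in these data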;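 further: 0% = DMSO only wells and 100% = carbachol wells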
# Target sequence (Q8TDD5 whole entry, looked up): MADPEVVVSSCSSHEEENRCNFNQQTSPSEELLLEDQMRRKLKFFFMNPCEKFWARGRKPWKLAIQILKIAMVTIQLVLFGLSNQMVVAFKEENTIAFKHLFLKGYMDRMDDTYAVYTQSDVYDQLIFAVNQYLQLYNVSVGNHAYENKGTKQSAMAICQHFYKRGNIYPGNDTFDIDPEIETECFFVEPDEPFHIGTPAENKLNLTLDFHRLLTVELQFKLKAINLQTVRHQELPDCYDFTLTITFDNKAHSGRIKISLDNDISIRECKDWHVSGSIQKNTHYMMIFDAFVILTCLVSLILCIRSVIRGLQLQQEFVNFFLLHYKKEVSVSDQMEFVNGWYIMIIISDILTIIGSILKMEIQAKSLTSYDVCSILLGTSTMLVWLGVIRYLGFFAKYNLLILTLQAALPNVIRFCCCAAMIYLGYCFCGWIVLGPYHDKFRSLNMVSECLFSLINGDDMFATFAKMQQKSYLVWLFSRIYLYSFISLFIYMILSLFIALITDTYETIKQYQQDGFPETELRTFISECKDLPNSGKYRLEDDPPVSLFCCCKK
#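 Material: HEK293 cells stably carrying human TRPML3-YFP; compound dosing: single dose, 3 µM final nominal compound, 0.3% DMSO final; incubation: 1-h 37 °C dye load, 5-s basal, 120-s post-compound reads; technique: Fluo-8 intracellular calcium fluorescence, excitation 470-495 nm, emission 515-575 nm; read-out basis: percent activation from peak-to-basal fluorescence ratio, scaled between DMSO and carbachol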
# TRPN1 ag: agonists of zebrafish TRPN1 channel. HEK293 zebrafish TRPN1-YFP, Fluo-8 calcium fluorescence; 100% = response to 87 µM carbachol. activation, % at 3 µM. 0.18% of 220,000 active;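 active means activation above its plate's cutoff, the mean activation of test wells on that plate plus 3 SD, cut at about 19% in these data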;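 further: 0% = DMSO alone and 100% = 87 µM carbachol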
#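 Material – zebrafish TRPN1-YFP in HEK293 cells · Doses – 3 µM single point · Schedule – dye 1 h 37 °C plus 30 min RT · Signal – Fluo-8 calcium fluorescence, excitation 470-495 nm, emission 515-575 nm · Read-out – % activation versus carbachol response · Control set – carbachol high, DMSO low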
# CRFR2-BP ag: CRF-BP/CRF-R2 complex agonism; HEK293 CRF-R2/CRF-BP, calcium dye fluorescence (FLIPR); percent of saturating CRF peptide response; activation, % at 13.2 µM; 0.46% of 350,000 active; AID 588473;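 active means activation of at least 50%, plus an integration ratio under a set limit after plate pattern correction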;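 further: plate controls were neutral control wells without compound for no effect and CRF at EC100 for full effect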
# OXTR potentiator: human OXTR potentiation | activation, % at 3 µM | CHO-OTR cells, Fluo-8 calcium fluorescence, potentiator mode; 0% = oxytocin EC15, 100% = EC100 | P30559 | 0.061% of 320,000 active;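 active means activation above that plate's cutoff, the mean activation of tested compounds plus 3 SD, cut at about 6.6% in these data, passing the limit was not always enough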;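 further: 100% uses oxytocin at 75 nM as the full agonist control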
#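 Material: human OTR in CHO cells. Compound: 3.0 µM, one dose. Timing: compound 6 min at room temperature before oxytocin, 100 s read. Evaluation: % activation of max/min ratio relative to oxytocin controls. Replication: single well per compound, singlicate. Signal: Fluo-8 calcium dye fluorescence.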
# OXTR agonist: agonists of human oxytocin receptor; CHO-OTR cells, Fluo-8 calcium fluorescence; normalized: DMSO 0%, oxytocin 100%; 0.32% of 320,000 active; P30559; activation, % at 3 µM;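 active means activation above the mean of all tested compounds plus 3 SD, cutoff set per screening run, cut at about 20% in these data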;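 further: peak over basal fluorescence ratio from a 100 s FLIPR kinetic read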
# * = called active by the depositor; x = no result shown. Only some compounds are listed: those with a hit (about 0.85% of all), similar ones and a draw of the others.
SMILES,V1R ag counter,TRPML3 agonist,TRPN1 ag,CRFR2-BP ag,OXTR potentiator,OXTR agonist
CCCNC(=O)/C(=C/c1cn(S(=O)(=O)N(C)C)c2ccccc12)NC(=O)c1ccc(OC)cc1,-1,6,1,78*,-13,0
COc1cc(C(=O)O/N=C2/C=C(C)C(=O)C=C2C)cc(OC)c1OC,-1,0,0,0,-8,1
CCOc1ccc(N(CC(=O)O)S(=O)(=O)c2ccc(F)cc2)cc1,0,1,70*,4,-9,0
N#C/C(=C\c1ccc([N+](=O)[O-])o1)c1nc2ccccc2[nH]1,3,1,2,66*,-11,1
CCCN1CCc2c(sc(NC(=S)NC(=O)c3ccccc3)c2C#N)C1,16,4,4,148*,-8,16
Cc1ccc(C(=O)OCC(=O)c2c[nH]c3ccccc23)cc1,0,1,0,1,-10,1
C[C@H](NC(=O)c1ccco1)C(=O)NCCc1ccc(S(N)(=O)=O)cc1,2,1,0,1,3,1
COc1cccc(CNC(=O)CNS(=O)(=O)c2ccc(Br)s2)c1,5,x,x,-1,-11,1
C[C@]12CCC(O)CC1CCC1C2CC[C@]2(C)C(c3cc(C(F)(F)F)n[nH]3)CCC12 (some centres not stated),0,1,1,54*,-1,2
COc1ccc(NC(=O)c2nnn(CC(=O)Nc3ccccc3OC)c2N)c(OC)c1,1,x,x,1,2,-1
Cc1onc(-c2ccccc2)c1C(=O)NC(=S)NNC(=O)c1ccccc1O,68*,55*,81*,202*,-14,65*
Cc1cc(C(=O)CN2C(=O)NC(C)(c3ccc(F)c(F)c3)C2=O)c(C)n1C1CC1 (configuration not stated),x,x,x,17,x,x
CCn1c(=O)n(CC)c2cc(N3CCCC3)c(NC(=O)c3ccc(C)cc3)cc21,-1,x,x,1,-5,-2
CCOC(=O)C1CCN(C(c2cccnc2)c2c(NC(=O)c3ccco3)sc(C)c2C)CC1 (configuration not stated),-1,-1,1,1,12*,-2
O=C(c1ccccc1)N(c1ccccc1)c1nccc2ccccc12,x,x,x,-2,x,x
O=C1S/C(=C\c2ccc(N3CCOCC3)o2)C(=O)N1Cc1c(F)cccc1Cl,4,1,1,16,-1,3
CN(c1ccc(OCC(=O)OCC(=O)Nc2ccc([N+](=O)[O-])cc2)cc1)S(=O)(=O)c1cccs1,x,x,x,0,x,x
O=C(NNC1=C(C(=O)C(F)(F)F)CCC1)c1ccccc1O,1,0,0,-1,-7,2
CCc1ccc2nc(N(CCCN(C)C)C(=O)c3ccc(S(=O)(=O)N4CCc5ccccc5C4)cc3)sc2c1,5,x,x,12,-5,8
Cc1ccc(Nc2ncc3c(=O)[nH][nH]c(=O)c3n2)cc1,x,x,x,-2,x,x
CCOCCCn1c(SCC(=O)Nc2ccccc2)nc2ccccc2c1=O,-1,x,x,0,3,-3
Cc1cccc(C=Nc2ccc3c4c(cccc24)CC3)c1O,25*,7,9,4,-6,9
COc1cc(/C=C2\SC(=S)N(Nc3ccccc3)C2=O)ccc1O,24*,14*,25*,50,-22,58*
Cc1nc(C(F)(F)F)ccc1C(=O)N1CCCCC1,1,1,-1,0,-4,0
COc1cc2ccccc2nn1,0,1,2,-1,-9,-1
SMILES,V1R ag counter,TRPML3 agonist,TRPN1 ag,CRFR2-BP ag,OXTR potentiator,OXTR agonist
CNC(=O)c1c(NC(=O)c2ccc(S(=O)(=O)N(C)c3ccccc3)cc2)sc2c1CCN(C(C)C)C2,15,x,x,160*,-10,9
CN1C/C(=C/c2ccncc2)C(=O)/C(=C/c2ccncc2)C1,0,x,x,1,-9,0
Cc1cccc(NC(=S)N/N=C/c2c[nH]c3ccccc23)c1,0,0,-2,1,-9,4
CC(C)NC(=O)NC(=O)COc1c(F)c(F)cc(F)c1F,-1,17*,0,0,-10,-1
CCN1/C(=C/c2ccc3cc(C)cc(C)c3[n+]2CC)Sc2cc(C)ccc21,x,15*,50*,182*,x,x
CC1(c2ccc(OC(F)F)cc2)NC(=O)N(CC(=O)Nc2ccccc2)C1=O (configuration not stated),32*,x,x,76*,-16,47*
Nc1nonc1-n1nnc(C(=O)N/N=C/c2cc(Cl)ccc2O)c1CN1CCCCCC1,1,x,x,x,-5,1
CCOC(=O)N1CCc2c(sc(NC(=O)c3ccc(S(=O)(=O)N4CCCC4)cc3)c2C#N)C1,1,0,0,2,-2,0
CC(=O)Nc1ccc(/C=N/N2C(=O)NC(C)(c3ccc(OC(F)F)cc3)C2=O)cc1 (configuration not stated),39*,4,18,130*,-19,55*
N#Cc1ccc(NC(=O)Nc2ccc(Cl)cc2)cc1,8,15*,22*,50,-24,16
CCC(CO)[n+]1c(C)cc(/C=C2\Sc3ccccc3N2Cc2ccccc2)cc1C (configuration not stated),2,2,1,77*,-5,4
CCCc1nnc(NC(=O)Cn2c(=O)oc3cc(Br)ccc32)s1,32*,2,0,79*,-13,34*
N#Cc1c(-c2ccc(Cl)cc2)n(O)c2ccccc12,x,x,x,57*,x,x
Cn1nc(C(=O)OCC(=O)c2ccc(Cl)cc2)c2ccccc2c1=O,2,x,x,-3,1,0
O=C(N/N=C/c1ccc([N+](=O)[O-])o1)C(=O)Nc1ccc(C(=O)O)cc1,1,1,0,0,3,0
O=C1/C(=C/c2cccs2)CCC/C1=C\c1cccs1,2,x,x,8,-3,0
COc1ccc2nc(N3CCC(C)CC3)c(C#N)cc2c1,-1,0,2,12,-11,-1
CC(C)=CCc1cc2c(=O)c3c(O)c4c(cc3oc2c(O)c1O)OC(C)C4(C)C (configuration not stated),1,x,x,x,-7,-1
CCc1ccc(/C=C2/SC(N3CCOCC3)=NC2=O)cc1,-2,0,-1,1,-15,-3
c1ccc(CCn2nnnc2CN2CCCc3ccccc32)cc1,0,0,-1,68*,-5,-1
Cn1c(O)c(/C=N/NC(=O)c2cc3ccccc3cc2O)c2ccccc21,15,x,x,117*,-12,14
O=C(Nc1nnc(-c2ccc(F)cc2)o1)c1cc(Cl)sc1Cl,1,1,0,91*,5,0
